# An excerpt weighted towards active compounds, which were near 9.6% of everything screened.
# L major viab – reduces viability of Leishmania major promastigotes; resazurin fluorescence viability; inhibition, % at 10 µM; actives 9% (n = 200,000); in the data active = inhibition above about 50%;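 also: promastigotes grown with compound for 44 hours at 28 °C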
# MT stabilize HCS – microtubule stabilizers in HeLa cells. % tubulin-high responders, % at 10 µM. HeLa tubulin immunostaining HCS, 24 h; share of cells brighter than vehicle mean+2SD. actives 0.83% (n = 200,000);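 active = plate Z-score above 3 for both tubulin-high and condensed-nucleus cell shares, with cell loss under 80%, at 10 µM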;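 also: anti alpha tubulin signal scored within the nucleus-defined area of each cell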
# b-catenin transl – beta-catenin nuclear translocation modulation | nuclear translocation activity, % at 5 µM | AID 1665 | actives 0.3% (n = 190,000) | HeLa beta-catenin nuclear translocation, immunofluorescence imaging;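 active = nuclear translocation activity above 50% at 5 µM, with a well cell count of 50 or more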;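 also: per-cell ratio of nuclear to cytoplasmic median beta-catenin stain intensity; plate controls were DMSO negative control for no effect and GSK-3 inhibitor IX positive control for full effect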
#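 Test system: human HeLa cell line; Doses: 5 µM primary, 0.02–20 µM confirmation; Incubation: 24 h compound exposure, 37°C; Detection: beta-catenin immunofluorescence imaging with DAPI; Read-out: beta-catenin nuclear/cytoplasmic ratio, % activation.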
# BaF3 tox – parental Ba/F3 viability inhibition as JAK2V617F counter-screen | AID 1486 | inhibition, % at 5.6 µM | CellTiter-Glo ATP luminescence | actives 1.1% (n = 220,000);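 active = inhibition above a per-campaign cutoff, the mean inhibition of all tested compounds plus 3 SD, cut at about 27% in these data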;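 also: 0% = DMSO wells and 100% = JAK Inhibitor I control wells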
# APP 5UTR inh – APP translation inhibition | actives 0.82% (n = 190,000) | inhibition, % at 2 µM | SH-SY5Y APP 5'UTR-luciferase reporter, luminescence;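 active = inhibition above a set limit, derived from the sample mean plus 3 SD, cut at about 45% in these data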
# Ba/F3 V617F tox – reduce viability of Ba/F3 cells dependent on JAK2V617F; Ba/F3 EpoR-JAK2V617F viability, ATP luminescence; inhibition, % at 5.6 µM; actives 1.1% (n = 220,000); AID 1446;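 active = inhibition above the campaign mean plus 3 SD over all tested compounds, cut at about 24% in these data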;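 also: cytokine-independent growth of Ba/F3 cells driven by EpoR plus mutant JAK2; 0% = DMSO-treated cells and 100% = JAK inhibitor I control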
# Starred values were filed as active, the others as inactive; . = not tested or not shown.
SMILES,L major viab,MT stabilize HCS,b-catenin transl,BaF3 tox,APP 5UTR inh,Ba/F3 V617F tox
N=C1S/C(=C\c2ccco2)C(=O)N1c1ccc2c(c1)OCO2,6,3,0,2,-24,-3
Cc1ccc(N(CCC(=O)O)S(=O)(=O)c2ccccc2)cc1,-6,3,1,3,-5,3
Cc1nc(/N=C(\N)NC(=O)N2c3ccccc3Sc3ccccc32)nc2ccccc12,97*,1,-1,8,8,0
CC(C)=CCCC(C)CN1CCC(N2CCC(C(=O)N3CCOCC3)CC2)CC1 (stereo not drawn),96*,1,0,8,-6,-2
COC(=O)Cn1c(CN2CCN(c3ccc(F)cc3)CC2)nc2c1c(=O)n(C)c(=O)n2C,-5,4,0,.,13,.
CCN(CC)CCNC(=S)Nc1ccc(F)cc1,-5,2,2,5,3,4
CCN(CC)S(=O)(=O)c1ccc(OC)c(NC(=S)Nc2ccc(C)c(C)c2)c1,62*,3,1,3,-19,-1
O=C(NC1CCS(=O)(=O)C1)Oc1ccc(Cl)cc1 (stereo not drawn),1,2,.,0,9,-5
NC(=S)NNc1cccc2cccnc12,-2,2,-2,8,-12,-1
Cc1ccc(C(C#N)c2ccc(C(=O)c3ccc(F)cc3)cc2)cc1 (stereo not drawn),54*,2,.,3,6,-2
CC(=O)n1cc([C@H]2C=C(C(=O)Nc3ccccc3)O[C@@H](OCCCCO)C2)c2ccccc21,54*,4,1,5,8,-5
Cc1ccc(NC(=O)N2CCCn3c(SCC(=O)c4ccccc4)nnc32)cc1,.,.,-1,-3,.,-4
COc1ccc(NC(=O)c2ccco2)cc1NC(=O)c1c(F)c(F)c(OC)c(F)c1F,-1,3,.,6,-13,4
O=C(/C=C/c1ccc(OC2CSC2)cc1)c1ccc(Cl)cc1,54*,4,-6,1,-19,-3
OC(CC#CCN1CCCC1)(c1ccccc1)c1ccccc1,.,.,0,1,.,-2
CC(C(=O)N1CCN=C1c1ccccc1)N1C(=O)c2ccccc2C1=O (stereo not drawn),.,.,2,-1,.,-1
Cc1nc(Nc2ccc(S(=O)(=O)N3CCCCC3C)cc2)c2nnn(Cc3ccccc3)c2n1 (stereo not drawn),90*,4,-2,5,-5,-1
Cc1ccc(Cl)cc1NC(=S)NCc1cccn1C,51*,3,0,3,4,0
COc1ccc(Cl)cc1NC(=O)CCN1CCN(C)CC1,0,2,.,8,19,2
CCOC(=O)C1CCCN(C(=S)Nc2cccc(Cl)c2C)C1 (stereo not drawn),-1,8,0,1,-25,0
COCCNc1nc2c(c(=O)n(C)c(=O)n2C)n1Cc1cccc(C(F)(F)F)c1,-7,3,-1,60*,-1,59*
O=C(O)c1ccc(Cl)c(S(=O)(=O)Nc2cccc(C(=O)Nc3cccc(C(F)(F)F)c3)c2)c1,-5,4,0,-2,-2,-2
O=c1[nH]c(N/N=C\c2ccc(F)cc2)nc2ccccc12,65*,3,0,7,-189,2
C=CCN(CC=C)S(=O)(=O)c1ccc2nc(NC(=O)C(C)C)sc2c1,37,16,47,76*,44,64*
O=C(Nc1ccc(Cl)c(Cl)c1)Nc1cc(C(=O)NC2CC2)ccc1Cl,33,2,0,6,7,-3
SMILES,L major viab,MT stabilize HCS,b-catenin transl,BaF3 tox,APP 5UTR inh,Ba/F3 V617F tox
CCOc1ccc2nc(N/C(N)=N/C(=S)Nc3cccc(C)c3)nc(C)c2c1,60*,3,-3,3,3,-2
Cc1cc(NC(=O)NC(C)(C(F)(F)F)C(F)(F)F)no1,.,.,0,-1,.,-2
CCOc1ccc2[nH]c(=O)c(CN(CC3COCCO3)C(=O)c3ccco3)cc2c1 (stereo not drawn),.,.,-3,.,.,.
c1ccc(SCCOCCN2CCc3ccccc3C2)cc1,90*,1,1,0,13,-3
CCN(CC)S(=O)(=O)c1ccc(NC(=S)NC(=O)C(C)C)cc1,72*,3,0,13,1,4
O=C(NCC1CCCN(Cc2ccc3nonc3c2)C1)c1cccc(C(F)(F)F)c1 (stereo not drawn),87*,3,1,2,-12,-2
O=C(Nc1ccc(Cl)c(Cl)c1)Nc1cc(S(=O)(=O)N2CCOCC2)ccc1N1CCCC1,69*,3,3,2,-5,-4
Cc1cccc(NC(=S)N=Nc2c(O)[nH]c3ccccc23)c1,97*,2,-4,4,45*,-2
CN(CCCCCCCCC(=O)/C=N/O)Cc1ccccc1,87*,1,.,4,10,-3
Cc1cc2nc(-c3ccc(SCC(=O)NC(C)C)nc3)[nH]c2cc1C,49,5,2,11,-56,4
O=C(/C=C/c1ccc(O)cc1)c1ccccc1,.,.,1,-5,.,-1
O=C(CCn1cnc(-c2ccccc2)c1-c1ccccc1)N/N=C/c1ccc(O)cc1,0,23*,6,5,-14,2
Oc1ccc(/C=N/Nc2ncnc3c2ncn3Cc2ccccc2)cc1O,7,4,13,0,-14,4
S=C(NCc1ccc(Cl)cc1)NN1CCOCC1,-4,2,0,3,2,-2
COc1ccc(N2C(=O)CCC(C(=O)O)C2c2ccccc2OC)cc1 (stereo not drawn),.,.,-1,-5,.,0
CCn1c(CCNC(=O)c2ccc(OC)cc2)nnc1SCc1ccc(Cl)cc1Cl,91*,2,1,6,-14,1
O=C1c2cccc3cccc(c23)C(=O)N1CCN1CCN(CC(O)COCc2ccc(Cl)cc2)CC1 (stereo not drawn),40,3,0,7,-4,1
O=C1CCC(=O)N1c1ccc(S(=O)(=O)N2CCCC2)cc1,-6,3,-4,13,10,-1
CS(=O)(=O)c1cccc(NC(=O)C2CC2)c1,0,6,-2,-3,-12,-1
O=[N+]([O-])c1cc(Cl)ccc1N1CCCC1,-1,3,-1,5,4,-2
COc1ccc(C(=O)c2coc(-c3ccccc3C(=O)O)c2C(=O)O)cc1,-2,3,.,-1,12,-2
O=C(CN(c1ccc(F)cc1)S(=O)(=O)c1ccc2c(c1)OCCO2)NCc1ccccc1,96*,2,0,4,9,-1
COc1ccc(/C=N/NC(=O)c2cc(OC)c(OC)c(OC)c2)cc1CN1CCc2cc(OC)c(OC)cc2C1C (stereo not drawn),5,20*,6,5,-17,2
O=C(OCC(=O)N(C1CCCCC1)C1CCCCC1)c1cnccn1,-1,3,0,1,-3,2
